For data set [1], the target named is T1, Prostaglandin D2 receptor 2 (Homo sapiens, UniProt Q9Y5Y4).
T1 sequence (Q9Y5Y4 whole entry): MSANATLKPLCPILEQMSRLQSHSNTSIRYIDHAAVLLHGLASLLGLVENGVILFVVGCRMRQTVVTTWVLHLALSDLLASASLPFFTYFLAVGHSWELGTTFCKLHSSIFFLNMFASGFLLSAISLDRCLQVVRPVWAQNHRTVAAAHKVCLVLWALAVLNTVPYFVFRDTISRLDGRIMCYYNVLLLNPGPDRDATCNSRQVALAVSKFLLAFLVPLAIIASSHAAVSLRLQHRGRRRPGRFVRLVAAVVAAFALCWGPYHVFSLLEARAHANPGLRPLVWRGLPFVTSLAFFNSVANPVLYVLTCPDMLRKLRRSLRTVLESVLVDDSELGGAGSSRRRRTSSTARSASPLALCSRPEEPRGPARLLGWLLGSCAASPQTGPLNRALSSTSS
The data set can be described thus: Displacement of [3H]PGD2 from human CRTH2 receptor expressed in HEK293 cell membranes. A digest of the protocol:
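Radioligand binding on membranes from HEK293.F cells transiently transfected with human CRTH2 cDNA. Test compounds dissolved in DMSO, run at 1% (v/v) final DMSO. PGD2 used at 1 μM final concentration. Values are means of n = 2-4 experiments.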
In general terms: Loss of bound radioactivity is the signal in a displacement assay; it reports binding, not function.

Data set [2] addresses Voltage-gated inwardly rectifying potassium channel KCNH2 (Homo sapiens, UniProt Q12809). The data set can be described thus: Displacement of [3H]Dofetilide from human hERG potassium channel expressed in HEK293 cell membranes.
Data set [3] in a line: Cmax in BALB/c mouse at 30 mg/kg, po administered through 0.2 % Tween 80/0.5 % HPMC formulation. The format is ADME, organism-based. Set-up: dose 30 mg/kg, route oral. To be noted: in vivo. A digest of the protocol: (§1)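 Oral dosing at 30 mpk in female BALB/c mice, given as a solution in 0.2% Tween 80/0.5% HPMC, as an early bioavailability assessment.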
A short description of data set [4]: Metabolic stability in human liver microsomes assessed as compound remaining after 30 mins. To be noted: read-out: Stability. The format is ADME, Microsome. A digest of the protocol: (§2)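 Incubation with rat or human liver microsomes for 30 min. Percent of parent remaining at 30 min reported.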
Data set [5] concerns the target T2, Prostaglandin D2 receptor (Homo sapiens, UniProt Q13258).
T2 sequence (Q13258 whole entry): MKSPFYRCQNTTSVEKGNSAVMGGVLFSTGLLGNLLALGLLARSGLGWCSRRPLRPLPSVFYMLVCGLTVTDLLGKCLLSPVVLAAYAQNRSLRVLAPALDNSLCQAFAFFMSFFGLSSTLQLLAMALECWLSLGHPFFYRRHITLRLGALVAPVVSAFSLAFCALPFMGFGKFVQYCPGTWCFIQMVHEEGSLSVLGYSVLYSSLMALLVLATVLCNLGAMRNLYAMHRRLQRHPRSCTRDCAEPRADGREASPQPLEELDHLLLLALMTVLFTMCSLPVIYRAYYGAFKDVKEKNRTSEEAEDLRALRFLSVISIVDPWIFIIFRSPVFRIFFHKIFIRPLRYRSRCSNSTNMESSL
The data set can be described thus: Displacement of [3H]PGD2 from human DP1 receptor expressed in HEK293 cell membranes. In outline: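 Radioligand binding on membranes from HEK293 cells expressing human DP-1. Test compounds dissolved in DMSO, run at 1% (v/v) final DMSO. PGD2 used at 1 μM final concentration.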

A short description of data set [6]: AUC in BALB/c mouse at 30 mg/kg, po administered through 0.2 % Tween 80/0.5 % HPMC formulation. As to conditions: plasma. It is filed as ADME, organism-based. Set-up: dose 30 mg/kg, route oral. In outline: as §1
Data set [7] is described as follows: Metabolic stability in rat liver microsomes assessed as compound remaining after 30 mins. The format is ADME, Microsome. As to conditions: read-out: Stability. A digest of the protocol: as §2
For data set [8], the target named is T1, Prostaglandin D2 receptor 2. The data set can be described thus: Antagonist activity at human CRTH2 receptor expressed in CHO/Ga16 cells co-expressing Galpha16 protein assessed as calcium flux by FLIPR assay. It is filed as functional, cell-based. In outline:
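CHO cells co-expressing Gα16 and stably transfected with human CRTH2; antagonism read as calcium flux; IC50 determined.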
In general terms: A change in cytosolic calcium serves as a functional read-out for many receptors and channels.

Voltage-gated inwardly rectifying potassium channel KCNH2, sequence (Q12809 whole entry): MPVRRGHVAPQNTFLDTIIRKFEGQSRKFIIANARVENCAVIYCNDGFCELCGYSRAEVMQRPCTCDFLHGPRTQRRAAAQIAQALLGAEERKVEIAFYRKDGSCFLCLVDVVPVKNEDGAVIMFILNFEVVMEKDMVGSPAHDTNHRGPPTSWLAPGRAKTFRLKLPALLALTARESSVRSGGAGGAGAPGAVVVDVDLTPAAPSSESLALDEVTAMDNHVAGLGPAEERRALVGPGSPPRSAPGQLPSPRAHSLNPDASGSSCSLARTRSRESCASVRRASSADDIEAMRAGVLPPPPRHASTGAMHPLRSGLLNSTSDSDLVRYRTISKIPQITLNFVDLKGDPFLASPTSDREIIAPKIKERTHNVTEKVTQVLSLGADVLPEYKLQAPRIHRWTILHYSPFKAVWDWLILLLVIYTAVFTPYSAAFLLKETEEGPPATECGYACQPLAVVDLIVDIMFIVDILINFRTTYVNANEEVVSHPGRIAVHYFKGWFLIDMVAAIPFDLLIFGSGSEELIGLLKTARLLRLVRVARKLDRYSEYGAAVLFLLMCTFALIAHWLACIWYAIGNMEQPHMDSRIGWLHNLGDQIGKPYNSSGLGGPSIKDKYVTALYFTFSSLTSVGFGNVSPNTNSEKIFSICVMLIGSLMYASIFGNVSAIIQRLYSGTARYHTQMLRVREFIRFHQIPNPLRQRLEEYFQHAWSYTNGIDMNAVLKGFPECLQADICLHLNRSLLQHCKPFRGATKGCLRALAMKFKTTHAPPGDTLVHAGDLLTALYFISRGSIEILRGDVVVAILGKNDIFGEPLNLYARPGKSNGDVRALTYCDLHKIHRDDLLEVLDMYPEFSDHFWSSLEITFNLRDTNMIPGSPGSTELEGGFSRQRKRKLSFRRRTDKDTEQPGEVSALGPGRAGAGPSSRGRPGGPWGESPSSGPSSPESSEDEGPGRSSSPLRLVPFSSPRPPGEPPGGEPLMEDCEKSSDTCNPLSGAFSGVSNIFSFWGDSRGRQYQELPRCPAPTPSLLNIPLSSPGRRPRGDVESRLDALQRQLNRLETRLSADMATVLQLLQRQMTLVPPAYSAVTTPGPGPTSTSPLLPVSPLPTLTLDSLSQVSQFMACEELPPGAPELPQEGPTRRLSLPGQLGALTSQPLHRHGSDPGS

A word on the IC50: it is the point on the concentration scale where inhibition reaches its midpoint. Turning to `Cc1c(CC(=O)O)c2ccsc2n1S(=O)(=O)c1ccccc1`, the IC50 in data set [1] came to 2.75 µM.
The same measure, in the same setting: the figure for `Cc1c(CC(=O)O)c2ccsc2n1S(=O)(=O)c1ccc(F)cc1` is 1.63 µM.
Consider `Cc1c(CC(=O)O)c2ccsc2n1S(=O)(=O)c1ccc(C(F)(F)F)cc1`, for which the IC50 in data set [1] came out at 1.13 µM.
As to `Cc1c(CC(=O)O)c2ccsc2n1S(=O)(=O)c1ccc(C#N)cc1`, the IC50 in data set [1] came to 3 µM.
For orientation: Cmax means the maximum level reached in the sampled fluid or tissue. In general, AUC refers to concentration integrated over time. A lower AUC goes with low exposure. Regarding `Cc1c(CC(=O)O)c2ccsc2n1S(=O)(=O)c1ccc(S(C)(=O)=O)cc1`, the figures for the IC50 in data set [2], in data set [1] and in data set [5] were over 100 µM, 0.09 µM and over 50 µM, respectively. The compound further showed a Cmax in data set [3] of 7800 ng/mL. Further, the remaining at 0.5 h in data set [4] and in data set [7] was 100% each time. Also, the AUC in data set [6] amounted to 16400 ng·h/mL.
In data set [1], `Cc1c(CC(=O)O)c2ccsc2n1S(=O)(=O)c1ccc(S(=O)(=O)N2CCOCC2)cc1` gave an IC50 of 0.23 µM.
Same read-out and setting: the same measure for `Cc1c(CC(=O)O)c2ccsc2n1S(=O)(=O)c1ccc(S(=O)(=O)N2CCCC2)cc1`: 0.39 µM.
Same read-out and setting: the figure for `Cc1c(CC(=O)O)c2ccsc2n1Cc1ccc(S(=O)(=O)N(C)C)cc1` is 0.19 µM.
Consider `Cc1c(CC(=O)O)c2ccsc2n1Cc1ccc(S(=O)(=O)N2CCOCC2)cc1`, for which the IC50 in data set [1] worked out at 0.07 µM.
Consider `Cc1c(CC(=O)O)c2ccsc2n1Cc1ccc(S(=O)(=O)N(C)C2CCCCC2)cc1`, for which the half-inhibitory concentration (IC50) in data set [2] was 31 µM; in data set [1], 0.02 µM; in data set [5] it was over 50 µM. Also, the remaining at 0.5 h in data set [4] came out at 62%; in data set [7], 57%.
In the case of `Cc1c(CC(=O)O)c2ccsc2n1Cc1ccc(S(C)(=O)=O)cc1`, the IC50 is 31 µM in data set [2], 0.13 µM in data set [8], 0.05 µM in data set [1] and over 50 µM in data set [5]. Further, the remaining at 0.5 h in data set [4] is 91%; in data set [7], 90%.
With `Cc1c(CC(=O)O)c2ccsc2n1Cc1ccc(S(C)(=O)=O)cc1Cl`, the IC50 in data set [2] is 45 µM; in data set [1] it was 0.01 µM; in data set [5] it was over 50 µM. Moreover, the remaining at 0.5 h worked out at 97% in data set [4] and 99% in data set [7].
Compound `Cc1csc2c1c(CC(=O)O)c(C)n2S(=O)(=O)c1ccc(S(C)(=O)=O)cc1` yielded a concentration for half-maximal inhibition (IC50) in data set [1] of 1.3 µM.
The compound `Cc1csc2c1c(CC(=O)O)c(C)n2Cc1ccc(S(C)(=O)=O)cc1` came in with a half-maximal inhibitory concentration (IC50) in data set [1] of 1.5 µM.
`Cc1cc2c(CC(=O)O)c(C)n(Cc3ccc(S(C)(=O)=O)cc3)c2s1` showed an IC50 in data set [1] of 1.8 µM.
On the same count and under the same terms, the same measure for `Cc1cc2c(CC(=O)O)c(C)n(Cc3ccc(S(C)(=O)=O)cc3Cl)c2s1`: 0.33 µM; for `CS(=O)(=O)c1ccc(S(=O)(=O)n2cc(CC(=O)O)c3ccsc32)cc1`: 4 µM; for `CS(=O)(=O)c1ccc(S(=O)(=O)n2cc(CC(=O)O)c3sccc32)cc1`: 5 µM.

The values above are taken from ChEMBL document CHEMBL1681707, “Thienopyrrole acetic acids as antagonists of the CRTH2 receptor” (Bioorg Med Chem Lett, 2011).
